Reference: PMC3969088 (British Journal of Pharmacology, 2014)
Where no end group is shown, it is not given here.

Legend:
[1] = target: AM1 receptor, CLR G35A (HA-CLR G35A with FLAG-RAMP2) (human) (UniProt Q16602)
[2] = target: AM1 receptor, CLR I32A (HA-CLR I32A with FLAG-RAMP2) (human) (UniProt Q16602)
[3] = target: AM1 receptor, CLR I52A (HA-CLR I52A with FLAG-RAMP2) (human) (UniProt Q16602)
[4] = target: AM1 receptor, CLR L34A (HA-CLR L34A with FLAG-RAMP2) (human) (UniProt Q16602)
[5] = target: AM1 receptor, CLR M42A (HA-CLR M42A with FLAG-RAMP2) (human) (UniProt Q16602)
[6] = target: AM1 receptor, CLR Q33A (HA-CLR Q33A with FLAG-RAMP2) (human) (UniProt Q16602)
[7] = target: AM1 receptor, CLR V36A (HA-CLR V36A with FLAG-RAMP2) (human) (UniProt Q16602)
[8] = target: AM2 receptor, CLR G35A (HA-CLR G35A with RAMP3) (human) (UniProt Q16602)
[9] = target: AM2 receptor, CLR I32A (HA-CLR I32A with RAMP3) (human) (UniProt Q16602)
[10] = target: AM2 receptor, CLR I41A (HA-CLR I41A with RAMP3) (human) (UniProt Q16602)
[11] = target: AM2 receptor, CLR I52A (HA-CLR I52A with RAMP3) (human) (UniProt Q16602)
[12] = target: AM2 receptor, CLR L34A (HA-CLR L34A with RAMP3) (human) (UniProt Q16602)
[13] = target: AM2 receptor, CLR M42A (HA-CLR M42A with RAMP3) (human) (UniProt Q16602)
[14] = target: AM2 receptor, CLR Q33A (HA-CLR Q33A with RAMP3) (human) (UniProt Q16602)
[15] = target: AM2 receptor, CLR Q45A (HA-CLR Q45A with RAMP3) (human) (UniProt Q16602)
[16] = target: AM2 receptor, CLR T37A (HA-CLR T37A with RAMP3) (human) (UniProt Q16602)
[17] = target: AM2 receptor, CLR V36A (HA-CLR V36A with RAMP3) (human) (UniProt Q16602)
[18] = target: AM2 receptor, wild type (HA-CLR with RAMP3) (human) (UniProt Q16602)
[19] = target: CGRP receptor, CLR G35A (HA-CLR G35A with RAMP1) (UniProt Q16602)
[20] = target: CGRP receptor, CLR I32A (HA-CLR I32A with RAMP1) (UniProt Q16602)
[21] = target: CGRP receptor, CLR I41A (HA-CLR I41A with RAMP1) (UniProt Q16602)
[22] = target: CGRP receptor, CLR L34A (HA-CLR L34A with RAMP1) (UniProt Q16602)
[23] = target: CGRP receptor, CLR M42A (HA-CLR M42A with RAMP1) (UniProt Q16602)
[24] = target: CGRP receptor, CLR Q45A (HA-CLR Q45A with RAMP1) (UniProt Q16602)
[25] = target: CGRP receptor, CLR T37A (HA-CLR T37A with RAMP1) (UniProt Q16602)
[26] = target: CGRP receptor, wild type (HA-CLR with RAMP1) (UniProt Q16602)
[27] = target: AM1 receptor, RAMP2 E101A (HA-CLR with FLAG-RAMP2 E101A) (human) (UniProt Q16602)
[28] = target: AM2 receptor, RAMP3 W84A (HA-CLR with RAMP3 W84A) (human) (UniProt Q16602)
[29] = target: AM2 receptor, RAMP3 W84F (HA-CLR with RAMP3 W84F) (human) (UniProt Q16602)
[30] = target: AM2 receptor, wild type (HA-CLR with RAMP3) (human) (UniProt Q16602); remark: listed apart in the source
[31] = test system: CLR mutants at the AM1 receptor; experiment: specific binding of [125I]-rAM to CLR mutants at the AM1 receptor; set-up: species or system human; details: Cos7, 4°C 1 h
In short: (§1)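 Cos7 cells transiently cotransfected (PEI, 1 μg DNA/well total) with HA-tagged human CLR mutants plus FLAG-human RAMP2 (AM1) or untagged human RAMP3 (AM2). Cells incubated in DMEM/0.5% BSA with [125I]-rAM ([…], 30 000 cpm/well) at 4°C for 1 h, washed with ice-cold PBS, NaOH-solubilised and gamma-counted. […] Specific binding normalised to the WT mean.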

[32] = test system: CLR mutants at the AM2 receptor; experiment: specific binding of [125I]-rAM to CLR mutants at the AM2 receptor; set-up: species or system human; details: Cos7, 4°C 1 h
In short: as §1

Work on “Human adrenomedullin 2 (AM2-47) (from UniProt Q7Z4H4 101-148) (peptide)” yielded a pEC50, cAMP production in Cos7 cells [1] of 7.92, a pEC50, cAMP production in Cos7 cells [2] of 8.24 and a pEC50, cAMP production in Cos7 cells [3] of 8.11. The pEC50, cAMP production in Cos7 cells [4] was 7.64, the pEC50, cAMP production in Cos7 cells [5] was 7.86 and the pEC50, cAMP production in Cos7 cells [6] was 7.89. It also gave a pEC50, cAMP production in Cos7 cells [7] of 7.89, a pEC50, cAMP production in Cos7 cells [8] of 8.78 and a pEC50, cAMP production in Cos7 cells [9] of 9.47. The pEC50, cAMP production in Cos7 cells [10] was 8.47, the pEC50, cAMP production in Cos7 cells [11] was 9.12 and the pEC50, cAMP production in Cos7 cells [12] was 9.13. The pEC50, cAMP production in Cos7 cells [13] was 8.61, the pEC50, cAMP production in Cos7 cells [14] was 8.56 and the pEC50, cAMP production in Cos7 cells [15] was 8.94. It also gave a pEC50, cAMP production in Cos7 cells [16] of 7.7, a pEC50, cAMP production in Cos7 cells [17] of 8.62 and a pEC50, cAMP production in Cos7 cells; WT control paired with CLR G35A [18] of 9.09. The pEC50, cAMP production in Cos7 cells; WT control paired with CLR I32A [18] was 9.83, the pEC50, cAMP production in Cos7 cells; WT control paired with CLR I41A [18] was 9.32 and the pEC50, cAMP production in Cos7 cells; WT control paired with CLR I52A [18] was 9.29. The pEC50, cAMP production in Cos7 cells; WT control paired with CLR L34A [18] was 9.42, the pEC50, cAMP production in Cos7 cells; WT control paired with CLR M42A [18] was 8.82 and the pEC50, cAMP production in Cos7 cells; WT control paired with CLR Q33A [18] was 8.59. For the same substance, the pEC50, cAMP production in Cos7 cells; WT control paired with CLR Q45A [18] was 8.95, the pEC50, cAMP production in Cos7 cells; WT control paired with CLR T37A [18] was 9.13 and the pEC50, cAMP production in Cos7 cells; WT control paired with CLR V36A [18] was 9.09. For the same substance, the pEC50, cAMP production in Cos7 cells [19] was 8.04, the pEC50, cAMP production in Cos7 cells [20] was 8.52 and the pEC50, cAMP production in Cos7 cells [21] was 7.23. The pEC50, cAMP production in Cos7 cells [22] was 8.44, the pEC50, cAMP production in Cos7 cells [23] was 8.27 and the pEC50, cAMP production in Cos7 cells [24] was 7.97. The pEC50, cAMP production in Cos7 cells [25] was 7.47, the pEC50, cAMP production in Cos7 cells; WT control paired with CLR G35A [26] was 8.4 and the pEC50, cAMP production in Cos7 cells; WT control paired with CLR I32A [26] was 8.42. For the same substance, the pEC50, cAMP production in Cos7 cells; WT control paired with CLR I41A [26] was 8.31, the pEC50, cAMP production in Cos7 cells; WT control paired with CLR L34A [26] was 8.51 and the pEC50, cAMP production in Cos7 cells; WT control paired with CLR M42A [26] was 8.33. For the same substance, the pEC50, cAMP production in Cos7 cells; WT control paired with CLR Q45A [26] was 8.65, the pEC50, cAMP production in Cos7 cells; WT control paired with CLR T37A [26] was 8.31 and the pEC50, cAMP production in Cos7 cells; WT control paired with CLR V36A [26] was 8.42. It also gave a pEC50, cAMP production in Cos7 cells [27] of 7.39, a pEC50, cAMP production in Cos7 cells [28] of 9.02 and a pEC50, cAMP production in Cos7 cells [29] of 9.38. The pEC50, cAMP production in Cos7 cells; WT control paired with RAMP3 W84A [30] was 9.62 and the pEC50, cAMP production in Cos7 cells; WT control paired with RAMP3 W84F [30] was 9.63.

With “[^125I]-rAM: rat AM (rAM) iodinated using iodobeads, purified by reverse phase HPLC; radioligand (YRQSMNQGSRSTGCRFGTCTMQKLAHQIYQFTDKDKDGMAPRNKISPQGY; ends and bridges not checked; also: 125I label, residue not given here)” the “specific binding of [125I]-rAM” value ([31]; CLR I52A (printed 152A)) was “retained binding”, the “specific binding of [125I]-rAM” value ([31]; CLR M42A and Q45A) was “abolished” and the “specific binding of [125I]-rAM” value ([31]; CLR T37A and I41A) was “abolished”. For the same substance, the “specific binding of [125I]-rAM” value ([32]; CLR M42A and Q45A) was “retained” and the “specific binding of [125I]-rAM” value ([32]; CLR T37A and I41A) was “abolished”.
